The values that follow come from ChEMBL document CHEMBL1138747, “Synthesis and structure--activity relationship in a class of indolebutylpiperazines as dual 5-HT(1A) receptor agonists and serotonin reuptake inhibitors” (J Med Chem, 2004).

Test [1] deals with Sodium-dependent serotonin transporter (Rattus norvegicus, UniProt P31652). Kind of test: Inhibition of [3H]5-HT re-uptake in rat synaptosomes. The format is subcellular, Brain.
The target in a further test is D(2) dopamine receptor (Rattus norvegicus, UniProt P61169). Kind of test: Displacement of [3H]spiperone from dopamine D2 receptor of rat striatal membranes. It is filed as cell membranes, Membrane. In a few lines:
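IC50 from 5–10 compound concentrations, each in triplicate, taken as the concentration (nM) giving 50% inhibition of specific radioligand binding.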

The test system of test [2] is Rattus norvegicus. The test is described as follows: Dose required to inhibit ultrasonic vocalisation on peroral administered. It is filed as functional. Conditions: po, read-out: ID50 (the source's name). The essentials: (§1)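 Rat ultrasonic vocalization test. In a priming session, up to 10 grid-floor shocks were given (1.8 mA, 0.3 s, 20 s apart). Rats not vocalizing on three consecutive trials were excluded. Next day, rats were tested 2 h after dosing: five shocks, then vocalization duration recorded over 3 min. ID50 (dose for half-maximal inhibition) came from dose–response curves.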

Test [3] has as its system Rattus norvegicus. The test is described as follows: Dose required to inhibit ultrasonic vocalisation on subcutaneous administered. The format is functional. Conditions: sc, read-out: ID50 (the source's name). In a few lines:
as §1

For test [4], the target named is T1, 5-hydroxytryptamine receptor 1A (Rattus norvegicus, UniProt P19327).
T1 sequence (P19327 whole entry): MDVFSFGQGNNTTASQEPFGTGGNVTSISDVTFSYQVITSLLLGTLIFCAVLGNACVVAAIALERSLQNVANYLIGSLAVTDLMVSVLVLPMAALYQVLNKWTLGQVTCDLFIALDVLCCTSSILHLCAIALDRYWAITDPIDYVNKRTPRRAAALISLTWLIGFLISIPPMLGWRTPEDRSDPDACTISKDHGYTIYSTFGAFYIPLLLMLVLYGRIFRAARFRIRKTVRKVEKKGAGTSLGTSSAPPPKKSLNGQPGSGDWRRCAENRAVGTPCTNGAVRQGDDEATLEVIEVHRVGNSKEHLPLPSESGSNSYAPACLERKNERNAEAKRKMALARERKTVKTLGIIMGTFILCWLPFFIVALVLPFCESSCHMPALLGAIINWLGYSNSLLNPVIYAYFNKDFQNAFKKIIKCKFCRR
The test is described as follows: Inhibition of 8-OH DPAT binding to rat hydroxytryptamine 1A receptor.

The IC50 is the point on the concentration scale where inhibition reaches its midpoint.

Sodium-dependent serotonin transporter, sequence (P31652 whole entry): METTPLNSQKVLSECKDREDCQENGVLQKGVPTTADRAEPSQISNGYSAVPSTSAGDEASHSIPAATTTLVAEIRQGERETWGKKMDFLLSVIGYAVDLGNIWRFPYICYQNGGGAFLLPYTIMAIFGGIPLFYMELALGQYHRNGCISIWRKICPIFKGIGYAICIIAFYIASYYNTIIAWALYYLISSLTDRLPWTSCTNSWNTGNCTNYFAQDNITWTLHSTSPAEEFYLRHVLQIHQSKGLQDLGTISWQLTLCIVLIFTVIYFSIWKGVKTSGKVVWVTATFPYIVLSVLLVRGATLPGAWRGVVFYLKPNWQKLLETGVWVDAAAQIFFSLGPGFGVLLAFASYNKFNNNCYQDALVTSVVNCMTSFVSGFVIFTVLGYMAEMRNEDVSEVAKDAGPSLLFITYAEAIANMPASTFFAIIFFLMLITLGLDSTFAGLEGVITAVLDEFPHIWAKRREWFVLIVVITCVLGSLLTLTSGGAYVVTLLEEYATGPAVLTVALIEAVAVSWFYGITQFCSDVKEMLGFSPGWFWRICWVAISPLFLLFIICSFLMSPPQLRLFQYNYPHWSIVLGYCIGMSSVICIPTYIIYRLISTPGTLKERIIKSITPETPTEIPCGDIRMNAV
D(2) dopamine receptor, sequence (P61169 whole entry): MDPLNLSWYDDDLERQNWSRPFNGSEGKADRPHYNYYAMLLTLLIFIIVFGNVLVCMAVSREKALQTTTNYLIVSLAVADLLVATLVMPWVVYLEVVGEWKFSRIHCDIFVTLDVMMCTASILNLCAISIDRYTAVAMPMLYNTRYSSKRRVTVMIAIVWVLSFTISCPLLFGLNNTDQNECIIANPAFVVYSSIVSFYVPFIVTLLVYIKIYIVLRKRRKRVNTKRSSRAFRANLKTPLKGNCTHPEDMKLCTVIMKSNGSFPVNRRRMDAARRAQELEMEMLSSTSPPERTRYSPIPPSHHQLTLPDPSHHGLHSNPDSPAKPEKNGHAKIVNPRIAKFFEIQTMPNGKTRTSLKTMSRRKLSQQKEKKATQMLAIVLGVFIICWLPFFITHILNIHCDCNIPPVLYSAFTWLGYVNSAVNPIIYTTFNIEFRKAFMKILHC

As to `N#Cc1ccc2[nH]cc(CCCCN3CCN(c4ccc5c(c4)OCO5)CC3)c2c1`, the IC50 is 0.6 nM in test [1], 4.9 nM at D(2) dopamine receptor and 0.7 nM in test [4]. The ED50 in the test with Rattus norvegicus [2] was found to be 4 mg/kg; in the test with Rattus norvegicus [3], 1 mg/kg.
